Results taken from ChEMBL document CHEMBL4261530, “Rational design and synthesis of novel phenylsulfonyl-benzamides as anti-prostate cancer agents” (Medchemcomm, 2017).

Tests used:
LNCaP [1] = assay: Potency index, ratio of enzalutamide IC50 to test compound IC50 for human LNCAP cells; format: functional
LNCaP [2] = assay: Antiproliferative activity against human LNCAP cells after 96 hrs by propidium iodide staining-based fluorescence assay; format: functional, cell-based
VCaP [3] = assay: Potency index, ratio of enzalutamide IC50 to test compound IC50 for human VCaP cells; format: functional
DU-145 [4] = assay: Potency index, ratio of enzalutamide IC50 to test compound IC50 for human DU145 cells; format: functional
CWR22R [5] = assay: Antiproliferative activity against human 22Rv1 cells after 96 hrs by propidium iodide staining-based fluorescence assay; format: functional, cell-based
VCaP [6] = assay: Antiproliferative activity against human VCaP cells after 96 hrs by propidium iodide staining-based fluorescence assay; format: functional, cell-based
CWR22R [7] = assay: Potency index, ratio of enzalutamide IC50 to test compound IC50 for human 22Rv1 cells; format: functional
DU-145 [8] = assay: Antiproliferative activity against human DU145 cells after 96 hrs by propidium iodide staining-based fluorescence assay; format: functional, cell-based
HEK293 = assay: Cytotoxicity against HEK293 cells assessed as reduction in cell viability at 10 uM after 24 hrs by CellTiter-Blue assay relative to control; format: cell-based; conditions: human, hek293, 24 h
Procedure, shortened: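 HEK293 cells in DMEM with 10% FBS and 2 mM L-glutamine, seeded at 100,000 cells/ml and treated after 24 h at 10 µM for 24 h. […] Cell Titer Blue added for 2 h at 37°C, fluorescence read at 560/590 nm.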

Structure (SMILES) | Ratio IC50 (LNCaP [1]) | Activity (LNCaP [2]) | Ratio IC50 (VCaP [3]) | Ratio IC50 (DU-145 [4]) | Activity (CWR22R [5]) | Activity (VCaP [6]) | Ratio IC50 (CWR22R [7]) | Activity (DU-145 [8]) | IC50 (LNCaP [2]) | IC50 (CWR22R [5]) | IC50 (VCaP [6]) | IC50 (DU-145 [8]) | Activity (HEK293)
O=C(Nc1cc(C(F)(F)F)ccc1C(F)(F)F)c1ccc(S(=O)(=O)c2ccc(O)cc2)cc1 | <=8 | Dose-dependent effect | <=8 | <=8 | Dose-dependent effect | Dose-dependent effect | <=8 | Dose-dependent effect | – | – | – | – | –
O=C(Nc1ccc(C(F)(F)F)cc1)c1ccc(S(=O)(=O)c2ccc(O)cc2)cc1 | <=8 | Dose-dependent effect | <=8 | <=8 | Dose-dependent effect | Dose-dependent effect | <=8 | Dose-dependent effect | – | – | – | – | –
N#Cc1ccc(NC(=O)c2ccc(Sc3ccc(O)cc3)cc2)cc1C(F)(F)F | <=8 | Dose-dependent effect | <=8 | <=8 | Dose-dependent effect | Dose-dependent effect | <=8 | Dose-dependent effect | – | – | – | – | –
O=C(Nc1cccc(C(F)(F)F)c1)c1ccc(Sc2cccc(C(F)(F)F)c2)cc1 | <=8 | Dose-dependent effect | <=8 | <=8 | Dose-dependent effect | Dose-dependent effect | <=8 | Dose-dependent effect | – | – | – | – | –
O=C(Nc1cccc(C(F)(F)F)c1)c1ccc(S(=O)(=O)c2cccc(C(F)(F)F)c2)cc1 | – | – | – | – | – | – | – | – | Nd(Insoluble) | Nd(Insoluble) | Nd(Insoluble) | Nd(Insoluble) | –
O=C(Nc1cccc(C(F)(F)F)c1)c1ccc(Sc2ccc(O)cc2)cc1 | <=8 | Dose-dependent effect | <=8 | <=8 | Dose-dependent effect | Dose-dependent effect | <=8 | Dose-dependent effect | – | – | – | – | –
O=C(Nc1cccc(S(F)(F)(F)(F)F)c1)c1ccc(Sc2ccc(O)cc2)cc1 | <=8 | Dose-dependent effect | <=8 | <=8 | Dose-dependent effect | Dose-dependent effect | <=8 | Dose-dependent effect | – | – | – | – | –
O=C(Nc1ccc([N+](=O)[O-])c(C(F)(F)F)c1)c1ccc(S(=O)(=O)c2ccc(O)cc2)cc1 | <=8 | Dose-dependent effect | <=8 | <=8 | Dose-dependent effect | Dose-dependent effect | <=8 | Dose-dependent effect | – | – | – | – | –
O=C(Nc1ccc(S(F)(F)(F)(F)F)cc1)c1ccc(S(=O)(=O)c2ccc(O)cc2)cc1 | <=8 | Dose-dependent effect | <=8 | <=8 | Dose-dependent effect | Dose-dependent effect | <=8 | Dose-dependent effect | – | – | – | – | > 50%
O=C(Nc1cccc(S(F)(F)(F)(F)F)c1)c1ccc(S(=O)(=O)c2ccc(O)cc2)cc1 | <=8 | Dose-dependent effect | <=8 | <=8 | Dose-dependent effect | Dose-dependent effect | <=8 | Dose-dependent effect | – | – | – | – | –
N#Cc1ccc(NC(=O)c2ccc(S(=O)(=O)c3ccc(O)cc3)cc2)cc1C(F)(F)F | <=8 | Dose-dependent effect | <=8 | <=8 | Dose-dependent effect | Dose-dependent effect | <=8 | Dose-dependent effect | – | – | – | – | –
O=C(Nc1ccc(S(F)(F)(F)(F)F)cc1)c1ccc([S+]([O-])c2ccc(O)cc2)cc1 (configuration not stated) | <=8 | Dose-dependent effect | <=8 | <=8 | Dose-dependent effect | Dose-dependent effect | <=8 | Dose-dependent effect | – | – | – | – | –
O=C(Nc1ccccc1C(F)(F)F)c1ccc([S+]([O-])c2ccc(O)cc2)cc1 (configuration not stated) | – | Dose-dependent effect | – | – | Dose-dependent effect | Dose-dependent effect | – | Dose-dependent effect | – | – | – | – | –
O=C(Nc1ccc(S(F)(F)(F)(F)F)cc1)c1ccc(Sc2ccc(O)cc2)cc1 | <=8 | Dose-dependent effect | <=8 | <=8 | Dose-dependent effect | Dose-dependent effect | <=8 | Dose-dependent effect | – | – | – | – | Toxic
N#Cc1ccc(NC(=O)c2ccc(Sc3cccc(C(F)(F)F)c3)cc2)cc1C(F)(F)F | <=8 | Dose-dependent effect | <=8 | <=8 | Dose-dependent effect | Dose-dependent effect | <=8 | Dose-dependent effect | – | – | – | – | –
O=C(Nc1ccc(C(F)(F)F)cc1)c1ccc(Sc2ccc(O)cc2)cc1 | <=8 | Dose-dependent effect | <=8 | <=8 | Dose-dependent effect | Dose-dependent effect | <=8 | Dose-dependent effect | – | – | – | – | –
O=C(Nc1ccc([N+](=O)[O-])c(C(F)(F)F)c1)c1ccc(Sc2ccc(O)cc2)cc1 | <=8 | Dose-dependent effect | <=8 | <=8 | Dose-dependent effect | Dose-dependent effect | <=8 | Dose-dependent effect | – | – | – | – | –
O=C(Nc1cc(C(F)(F)F)cc(C(F)(F)F)c1)c1ccc(S(=O)(=O)c2ccc(O)cc2)cc1 | <=8 | Dose-dependent effect | <=8 | <=8 | Dose-dependent effect | Dose-dependent effect | <=8 | Dose-dependent effect | – | – | – | – | –
O=C(Nc1cc(C(F)(F)F)cc(C(F)(F)F)c1)c1ccc(Sc2ccc(O)cc2)cc1 | <=8 | Dose-dependent effect | <=8 | <=8 | Dose-dependent effect | Dose-dependent effect | <=8 | Dose-dependent effect | – | – | – | – | –
N#Cc1ccc(NC(=O)c2ccc(S(=O)(=O)c3cccc(C(F)(F)F)c3)cc2)cc1C(F)(F)F | <=8 | Dose-dependent effect | <=8 | <=8 | Dose-dependent effect | Dose-dependent effect | <=8 | Dose-dependent effect | – | – | – | – | –
O=C(Nc1ccccc1C(F)(F)F)c1ccc(Sc2ccc(O)cc2)cc1 | <=8 | Dose-dependent effect | <=8 | <=8 | Dose-dependent effect | Dose-dependent effect | <=8 | Dose-dependent effect | – | – | – | – | –
O=C(Nc1cc(C(F)(F)F)ccc1C(F)(F)F)c1ccc(Sc2ccc(O)cc2)cc1 | <=8 | Dose-dependent effect | <=8 | <=8 | Dose-dependent effect | Dose-dependent effect | <=8 | Dose-dependent effect | – | – | – | – | Toxic
O=C(Nc1ccccc1C(F)(F)F)c1ccc(S(=O)(=O)c2ccc(O)cc2)cc1 | <=8 | Dose-dependent effect | <=8 | <=8 | Dose-dependent effect | Dose-dependent effect | <=8 | Dose-dependent effect | – | – | – | – | –
O=C(Nc1cccc(C(F)(F)F)c1)c1ccc(S(=O)(=O)c2ccc(O)cc2)cc1 | <=8 | Dose-dependent effect | <=8 | <=8 | Dose-dependent effect | Dose-dependent effect | <=8 | Dose-dependent effect | – | – | – | – | –
